Measured values as given in ChEMBL document CHEMBL1139367, “A novel histone acetyltransferase inhibitor modulating Gcn5 network: cyclopentylidene-[4-(4'-chlorophenyl)thiazol-2-yl)hydrazone” (2009).
Active and inactive are the calls of the source. No cut-off for these calls is given here.

Tests used:
[1] = target: Histone acetyltransferase KAT2A (Homo sapiens) (UniProt Q92830); assay: Inhibition of human recombinant Gcn5 assessed as reduction in acetylated histone H3 level at 0.2 mM by Western blot analysis in presence of histone H3
Histone acetyltransferase KAT2A (Homo sapiens), sequence (Q92830 2-837 limits assumed): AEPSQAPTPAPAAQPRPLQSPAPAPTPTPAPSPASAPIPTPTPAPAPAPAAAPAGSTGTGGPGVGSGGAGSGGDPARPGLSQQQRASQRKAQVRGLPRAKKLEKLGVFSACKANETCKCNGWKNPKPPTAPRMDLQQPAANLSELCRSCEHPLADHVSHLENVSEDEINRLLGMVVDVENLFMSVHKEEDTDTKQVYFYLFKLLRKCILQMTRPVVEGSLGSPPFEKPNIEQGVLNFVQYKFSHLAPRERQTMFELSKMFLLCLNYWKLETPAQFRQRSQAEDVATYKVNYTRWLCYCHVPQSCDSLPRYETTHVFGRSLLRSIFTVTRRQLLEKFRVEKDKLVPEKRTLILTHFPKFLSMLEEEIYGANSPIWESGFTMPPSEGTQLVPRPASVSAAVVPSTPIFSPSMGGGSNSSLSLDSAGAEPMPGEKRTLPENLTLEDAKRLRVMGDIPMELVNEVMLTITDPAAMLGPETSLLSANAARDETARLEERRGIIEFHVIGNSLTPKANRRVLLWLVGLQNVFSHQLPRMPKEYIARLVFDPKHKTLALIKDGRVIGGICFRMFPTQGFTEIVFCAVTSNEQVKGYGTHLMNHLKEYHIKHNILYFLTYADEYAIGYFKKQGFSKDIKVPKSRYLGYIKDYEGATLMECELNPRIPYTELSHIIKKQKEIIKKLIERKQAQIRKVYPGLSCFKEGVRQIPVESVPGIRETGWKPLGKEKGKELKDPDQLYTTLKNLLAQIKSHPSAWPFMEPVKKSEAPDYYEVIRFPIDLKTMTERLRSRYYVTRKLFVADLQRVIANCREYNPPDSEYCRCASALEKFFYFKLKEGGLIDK
Method in brief: (§1)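 Tube reaction of human recombinant Gcn5 (50 ng) with 1 mM acetyl-CoA and histone H3 (100 or 200 ng). Buffer: 50 mM Tris-HCl pH 8.0, 0.1 mM EDTA, 50 mM KCl, 1 mM DTT, 5% glycerol. Incubated 1 h at 28 °C with or without compound, then 15% SDS-PAGE and blotting. Blots were probed serially with anti-acetyl-lysine and anti-acetyl-H3 antibodies.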

[2] = target: Histone acetyltransferase KAT2A (Homo sapiens) (UniProt Q92830); assay: Inhibition of human recombinant Gcn5 assessed as reduction in acetylated histone H3 level at 0.2 mM by Western blot analysis; method in brief: as §1
[3] = target: Histone acetyltransferase KAT2A (Homo sapiens) (UniProt Q92830); assay: Inhibition of human recombinant Gcn5 assessed as reduction in acetylated histone H3 level at 0.8 mM by Western blot analysis in presence of increased concentration of acetyl-CoA
Saccharomyces cerevisiae [4] = assay: Growth inhibition of Saccharomyces cerevisiae gcn5delta mutant at 0.2 to 1 mM after 48 hrs at 28 degC by growth spot assay; type: functional, organism-based
Method in brief: (§2)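 Exponentially growing yeast cells at 0.2 OD/mL were serially diluted 1/5. They were spotted on solid YEPD (2% agar) containing 1% DMSO, with compound added from a 100 mM DMSO stock at increasing concentrations. Plates were incubated at 28 °C. Each mutant was compared with its isogenic wild type (S288c, YMK986 or SB819).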

Saccharomyces cerevisiae [5] = assay: Growth inhibition of Saccharomyces cerevisiae SB0-deltabr mutant at 0.2 to 1 mM after 48 hrs at 28 degC by growth spot assay; type: functional, organism-based; method in brief: as §2
Saccharomyces cerevisiae [6] = assay: Growth inhibition of Saccharomyces cerevisiae gcn5E173H mutant at 0.2 to 1 mM after 48 hrs at 28 degC by growth spot assay; type: functional, organism-based; method in brief: as §2
[7] = target: Histone acetyltransferase KAT2A (Homo sapiens) (UniProt Q92830); assay: Inhibition of human recombinant Gcn5 assessed as reduction in acetylated histone H3 level at 0.8 mM by Western blot analysis in presence of 200 ng histone H3; method in brief: as §1
[8] = target: Histone acetyltransferase KAT2A (Homo sapiens) (UniProt Q92830); assay: Inhibition of human recombinant Gcn5 assessed as reduction in acetylated histone H3 level at 0.8 mM by Western blot analysis; method in brief: as §1
Saccharomyces cerevisiae [9] = assay: Growth inhibition of wild type wild type Saccharomyces cerevisiae SB819 at 0.2 to 1 mM after 48 hrs at 28 degC by growth spot assay; type: functional, organism-based; method in brief: as §2
Saccharomyces cerevisiae [10] = assay: Inhibition of global histone H3 acetylation in Saccharomyces cerevisiae gcn5delta mutant at 0.8 mM after 24 hrs at 28 degC by hybridization assay; type: functional, organism-based
Saccharomyces cerevisiae [11] = assay: Inhibition of histone H3 acetylation at H3-AcK14 site in wild type Saccharomyces cerevisiae S288C at 0.8 mM after 24 hrs at 28 degC by hybridization assay; type: functional, organism-based
Method in brief: (§3)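 Wild-type S288c yeast grown 24 h at 28 °C in YEPD with 1% DMSO, with or without compound added to the medium. Bulk proteins were extracted by an alkaline protocol, run on 15% SDS-PAGE and blotted. Blots were probed for acetylated H3, H4 and H3-K14Ac, with ECL detection. Signals were normalized to Ada2p and quantified densitometrically.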

Saccharomyces cerevisiae [12] = assay: Decrease in global histone H3 acetylation in wild type Saccharomyces cerevisiae S288C at 0.8 mM after 24 hrs at 28 degC by hybridization assay; type: functional; set-up: scale not given: the % may be the effect or the level left; method in brief: as §3
Saccharomyces cerevisiae [13] = assay: Inhibition of histone H3 acetylation at H3-AcK14 site in Saccharomyces cerevisiae gcn5delta mutant at 0.8 mM after 24 hrs at 28 degC by hybridization assay; type: functional, organism-based
Saccharomyces cerevisiae [14] = assay: Reduction of global histone H4 acetylation in wild type Saccharomyces cerevisiae S288C at 0.8 mM after 24 hrs at 28 degC by hybridization assay; type: functional, organism-based; method in brief: as §3

Activity [1] | Activity [2] | Activity [3] | Activity [7] | Activity [8] | Compound | Activity (Saccharomyces cerevisiae [4]) | Activity (Saccharomyces cerevisiae [5]) | Activity (Saccharomyces cerevisiae [6]) | Activity (Saccharomyces cerevisiae [9]) | Activity (Saccharomyces cerevisiae [10]) | Activity (Saccharomyces cerevisiae [11]) | Activity (Saccharomyces cerevisiae [12]) | Activity (Saccharomyces cerevisiae [13]) | Activity (Saccharomyces cerevisiae [14])
Active | Active | – | – | – | C=CC/C=C\C/C=C\CCCCCCCc1cccc(O)c1C(=O)O | – | – | – | – | – | – | – | – | –
– | – | Active | inactive | Active | Clc1ccc(-c2csc(NN=C3CCCC3)n2)cc1 | Active | inactive | Active | inactive | Active | Active | 30% | Active | inactive
